The source of these data is ChEMBL document CHEMBL1131052, “Bis-substituted malonic acid hydroxamate derivatives as inhibitors of human neutrophil collagenase (MMP8)” (J Med Chem, 1998).

The assay has as its target Neutrophil collagenase (Homo sapiens, UniProt P22894). In words: Inhibition of human neutrophil collagenase (Matrix metalloprotease-8). An outline of the steps:
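Catalytic domain of MMP8 (Phe79–Gly242) at 8 nM; fluorogenic substrate Dnp-Pro-Leu-Gly-Leu-Trp-Ala-D-Arg-NH2 at 1 × 10^-5 M; 10 mM CaCl2, 100 mM NaCl, 50 mM Tris/HCl pH 7.6, 25 °C. Initial hydrolysis rates were taken from the fluorescence rise at 350 nm over 100 s. IC50 values were fitted from these rates, and Ki values were derived from the kinetic data.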

Neutrophil collagenase, sequence (P22894 whole entry, the tested form may be a part): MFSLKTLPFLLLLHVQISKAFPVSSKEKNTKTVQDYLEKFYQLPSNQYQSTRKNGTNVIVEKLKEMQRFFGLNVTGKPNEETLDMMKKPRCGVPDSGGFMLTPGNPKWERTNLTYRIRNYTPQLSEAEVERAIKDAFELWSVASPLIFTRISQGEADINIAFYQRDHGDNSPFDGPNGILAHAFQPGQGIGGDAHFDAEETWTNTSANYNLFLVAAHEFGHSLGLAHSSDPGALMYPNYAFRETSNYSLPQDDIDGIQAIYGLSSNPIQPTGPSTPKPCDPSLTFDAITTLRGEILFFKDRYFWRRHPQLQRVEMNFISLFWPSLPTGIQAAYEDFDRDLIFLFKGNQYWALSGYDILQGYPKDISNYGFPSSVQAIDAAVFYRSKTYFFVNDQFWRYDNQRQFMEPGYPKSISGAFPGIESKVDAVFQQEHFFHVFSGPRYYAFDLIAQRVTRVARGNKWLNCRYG

In the case of `CC(Cc1ccccc1)(C(=O)NO)C(=O)N1CCc2ccccc2C1` (stereo not given), the affinity corresponds to a Ki of 8100 nM. The same measure for `CC(Cc1ccccc1)(C(=O)NO)C(=O)NCc1ccc(C(=O)O)cc1` (stereo not given): 41000 nM; for `CC(Cc1ccccc1)(C(=O)NO)C(=O)Nc1ccccc1` (stereo not given): 44000 nM; for `CC(Cc1ccccc1)(C(=O)NO)C(=O)NCc1ccccc1` (stereo not given): 1100 nM. The same measure for `O=C(NO)C1(C(=O)NCc2ccccc2)Cc2ccccc2C1`: 1500 nM; for `CCOC(=O)C(C)(Cc1ccccc1)C(=O)NO` (stereo not given): 11000 nM. `O=C(NO)C(O)(Cc1ccccc1)C(=O)NCc1ccccc1` (stereo not given) displayed a Ki of 1900 nM. The same measure for `CC(Cc1ccccc1)(C(=O)NO)C(=O)NCCc1ccccc1` (stereo not given): 9600 nM; for `O=C(NO)C1(C(=O)NCCCc2ccccc2)Cc2ccccc2C1`: 300 nM. Under `CC(Cc1ccccc1)(C(=O)NO)C(=O)NCCCc1ccccc1` (stereo not given) stands 240 nM. `O=C(NO)C1(C(=O)NCCCc2ccccc2)Cc2ccccc2-c2ccccc2C1` yielded a Ki of 1900 nM. The same measure for `CC(=O)NC(Cc1ccccc1)(C(=O)NO)C(=O)NCc1ccccc1` (stereo not given): 2300 nM. For the compound `CC(Cc1ccccc1)(C(=O)NO)C(=O)Nc1cccc2ccccc12` (stereo not given), the Ki turned out to be 45000 nM. Under `CCOC(=O)C(C)(CC(C)C)C(=O)NO` (stereo not given) stands 41000 nM; under `CC(Cc1ccccc1)(C(=O)NO)C(=O)NCCCCc1ccccc1` (stereo not given), 380 nM.

By Ki is commonly meant the equilibrium dissociation constant of an inhibitor or competing ligand from its target. A lower Ki goes with higher affinity.
